Assay outcomes from PubChem BioAssay.
Sampled rows, rich in hits. Any-hit rate of the full collection: about 1.7%.
Vif imaging – inhibitors of HIV Vif. HEK293T cells, Vif self-association by quenched fluorescence, imaging, 24 h. inhibition, % at 7.49 µM. 340,000 tested, 0.35% active. AID 602346; in the data active = inhibition above about 50%, passing the limit was not always enough; inconclusive = no clear call, values can overlap the other calls; inactive = below about 31%
T cell modulator – T cell immune modulators affecting CD8 T cell-vesicle binding; 2C CD8+ T cell-vesicle binding, flow cytometry; stronger effect = lower value; 330,000 tested, 0.068% active; response (vesicle binding), % at 7 µM; AID 2052;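 active = response, share of CD8 T cells binding vesicles, and their 90th percentile fluorescence all below set limits, cut at about 80% in these data, passing the limit was not always enough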;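 note: values below 100% mean blocked vesicle binding to the CD8+ T cells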
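Assay system – 2C mouse CD8+ T cells · Also added – QL9-loaded Drosophila micro-vesicles · Timing – Cell–vesicle co-incubation 1.5 h at 37 °C, staining 20 min on ice · Signal – flow cytometry of vesicle-bound cells · Measure – percent CD8+ FL2 mean versus row control · Controls – Peptide-free naked vesicles (low) and QL9 vesicles with 0.7% DMSO vehicle (high)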
Myeloid diff MLP – myeloid differentiation induction | calls only at 10 µM | 360,000 tested, 1% active | ER-HoxA9 myeloid progenitors, lysozyme-GFP differentiation, flow cytometry;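 active = normalized GFP-positive differentiation at or above the plate's own cutoff, the solvent-only control mean plus 3 SD; inconclusive = no clear call, values can overlap the other calls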;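 note: cells exposed to compound for four days before flow analysis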
DSG3 Ab inh – blocks pemphigus antibody binding to human desmoglein-3; DSG3-coupled beads, scFv-anti-DSG3-GFP binding, flow cytometry; stronger effect = lower value; 310,000 tested, 0.48% active; P32926; binding (percent of control), % at 10 µM;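 active = binding more than 3 SD below its plate's average and above zero; inconclusive = below that plate limit but binding exactly zero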;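 note: hits lower antibody fragment binding to DSG3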
Target sequence (P32926 whole entry, looked up, the tested form may be a part): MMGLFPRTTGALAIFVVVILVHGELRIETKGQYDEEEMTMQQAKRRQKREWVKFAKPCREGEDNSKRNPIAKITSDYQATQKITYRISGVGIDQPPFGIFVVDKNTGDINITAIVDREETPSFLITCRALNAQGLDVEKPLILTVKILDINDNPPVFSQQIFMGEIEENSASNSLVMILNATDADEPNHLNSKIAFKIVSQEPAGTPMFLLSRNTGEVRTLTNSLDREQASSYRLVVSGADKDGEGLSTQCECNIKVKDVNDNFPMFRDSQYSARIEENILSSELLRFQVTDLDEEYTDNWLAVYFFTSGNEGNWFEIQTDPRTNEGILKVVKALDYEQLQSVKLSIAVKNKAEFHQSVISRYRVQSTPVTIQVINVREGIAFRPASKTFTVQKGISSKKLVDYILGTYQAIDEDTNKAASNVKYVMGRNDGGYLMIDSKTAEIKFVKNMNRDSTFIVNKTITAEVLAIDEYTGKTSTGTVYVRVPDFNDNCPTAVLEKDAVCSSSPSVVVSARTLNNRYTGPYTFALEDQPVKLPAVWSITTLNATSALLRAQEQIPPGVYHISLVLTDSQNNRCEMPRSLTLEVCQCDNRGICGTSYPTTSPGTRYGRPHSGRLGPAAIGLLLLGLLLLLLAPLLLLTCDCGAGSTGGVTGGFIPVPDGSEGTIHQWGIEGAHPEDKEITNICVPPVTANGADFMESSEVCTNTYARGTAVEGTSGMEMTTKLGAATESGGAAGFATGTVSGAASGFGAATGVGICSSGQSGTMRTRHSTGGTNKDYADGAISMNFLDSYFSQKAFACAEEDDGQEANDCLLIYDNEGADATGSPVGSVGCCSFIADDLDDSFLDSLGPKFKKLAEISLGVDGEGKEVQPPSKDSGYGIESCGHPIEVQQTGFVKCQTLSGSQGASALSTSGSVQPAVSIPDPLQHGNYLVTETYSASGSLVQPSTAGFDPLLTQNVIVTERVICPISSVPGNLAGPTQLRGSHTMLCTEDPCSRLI
* = called active by the depositor.

How did CCCCCOC(=O)C1C2C=CC3(CN(c4ccccc4C)C(=O)C13)O2 (configuration not stated) do in these assays?
Vif imaging: -13.6; T cell modulator: 397.4; Myeloid diff MLP: active; DSG3 Ab inh: 110.9

What do the screens show for `CCC(=O)OCOc1ccc(/C=C2/CCC(CN(C)C)C2=O)cc1` (configuration not stated)?
Vif imaging: -8.7; Myeloid diff MLP: inactive; DSG3 Ab inh: 106.3

What do the screens show for `CC(O)c1cccc(-c2ccc(CN3C[C@]4(CO)O[C@@H](CO)C[C@@H]4S3(=O)=O)cc2)c1` (some centres not stated)?
Vif imaging: -11.9; Myeloid diff MLP: inactive; DSG3 Ab inh: 98.1

What do the screens show for `COC(=O)c1c(C(=O)OC)c(-c2cccc(Cl)c2)n2c1CS(=O)(=O)C2`?
Vif imaging: -7.7; T cell modulator: 92.6; Myeloid diff MLP: active; DSG3 Ab inh: 102.8

What do the screens show for `CC(=O)Nc1ccc(Cc2ccncc2)cc1`?
T cell modulator: 185.9; Myeloid diff MLP: inactive; DSG3 Ab inh: 103.8

Results for Cc1ccc(N/C(=N/S(=O)(=O)c2cccs2)c2ccccc2)c(C)c1 ?
T cell modulator: 229.9; Myeloid diff MLP: active; DSG3 Ab inh: 85.3

Results for Cc1ccc2oc(=O)n(CCOc3ccccc3C)c2c1 ?
Vif imaging: -3.1; T cell modulator: 241.0; Myeloid diff MLP: inactive; DSG3 Ab inh: 101.8

How did Cc1noc(C)c1S(=O)(=O)N(C)C[C@H]1Oc2c(NC(=O)C3CCCCC3)cccc2C(=O)N([C@H](C)CO)C[C@@H]1C do in these assays?
Vif imaging: -3.0; T cell modulator: 178.9; Myeloid diff MLP: inactive; DSG3 Ab inh: 104.9

Results for O=C(Nc1nnc([C@H]2C[C@H](O)[C@@H](CO)O2)s1)c1ccc(Oc2ccccc2)cc1 ?
Vif imaging: -7.2; Myeloid diff MLP: inactive

What do the screens show for `COc1cccc(-c2c(-c3cc(OC)cc(OC)c3)n(C)c3ccc(-c4cnc(N5CCOCC5)nc4)cc23)c1`?
Vif imaging: -4.1; T cell modulator: 264.9; Myeloid diff MLP: active; DSG3 Ab inh: 96.8

What do the screens show for `CCOC(=O)Cc1csc(NC(=O)CCC(=O)O)n1`?
Vif imaging: -3.0; T cell modulator: 631.6; Myeloid diff MLP: inactive; DSG3 Ab inh: 126.5

How did C[C@H](CO)N1C[C@H](C)[C@@H](CN(C)C(=O)Nc2ccc(F)cc2)Oc2ccc(NS(C)(=O)=O)cc2C1=O do in these assays?
Vif imaging: 5.0; T cell modulator: 278.9; Myeloid diff MLP: active; DSG3 Ab inh: 97.7

How did CC1CCCC(C)N1CCNC(=O)CCc1nnc2n(Cc3ccccc3)c(=O)c3ccccc3n12 (configuration not stated) do in these assays?
Vif imaging: 9.8; T cell modulator: 0.0*; Myeloid diff MLP: inactive; DSG3 Ab inh: 114.8

What do the screens show for `Cc1ccc(C)c(S(=O)(=O)N2CCCCC2CCNC(=O)C(=O)NCc2cccnc2)c1` (configuration not stated)?
Vif imaging: -6.7; T cell modulator: 296.4; Myeloid diff MLP: inactive; DSG3 Ab inh: 102.7

How did Cc1noc(C)c1C(=O)N1CCC1(C)C(=O)NS(=O)(=O)c1ccccc1C(F)(F)F (configuration not stated) do in these assays?
Vif imaging: -7.9; Myeloid diff MLP: inactive

Results for CCc1nnc(NC(=O)c2sc3nc4cc(C)ccc4cc3c2N)s1 ?
Vif imaging: 169.7*; T cell modulator: 175.7; Myeloid diff MLP: inactive; DSG3 Ab inh: 162.3

Results for Cc1c(Cl)cccc1NC(=O)CC(C(=O)O)C1CCCO1 (configuration not stated) ?
Vif imaging: 98.1*; T cell modulator: 394.7; Myeloid diff MLP: inactive; DSG3 Ab inh: 94.2

How did COCCN(C(=O)COC(=O)Cc1coc2cc3c(cc12)CCC3)c1c(N)n(Cc2ccccc2)c(=O)[nH]c1=O do in these assays?
Vif imaging: 7.3; T cell modulator: 347.6; Myeloid diff MLP: inactive; DSG3 Ab inh: 93.1

Results for Cc1cc(-c2ccc(N3CCOCC3)cc2)nc2ccccc12 ?
Vif imaging: 1.7; T cell modulator: 241.6; Myeloid diff MLP: active

Results for CC1(C(=O)Nc2ccc(F)c(Cl)c2)Cc2c(-c3ccccc3)ccnc2O1 (configuration not stated) ?
Vif imaging: 0.0; Myeloid diff MLP: inactive

How did COCCSc1nnc(NS(=O)(=O)c2ccccc2)s1 do in these assays?
Vif imaging: 56.4*; T cell modulator: 93.6; Myeloid diff MLP: inactive; DSG3 Ab inh: 98.7

What do the screens show for `CCCCCCCCN1C(=O)[C@H](CC(=O)N2CCOCC2)C[C@@]2(C(=O)OC)CCCCC=C12`?
Myeloid diff MLP: inactive

How did Cc1cc(C)c(NC(=O)CSc2nnc(-c3ccco3)n2N)c(C)c1 do in these assays?
Vif imaging: 3.4; T cell modulator: 353.2; Myeloid diff MLP: inactive; DSG3 Ab inh: 99.2

How did O=C(Nc1ccc(Nc2ccccc2)cc1)c1ccccc1 do in these assays?
T cell modulator: 410.8; DSG3 Ab inh: 104.9

What do the screens show for `O=C(O)CSCC(=O)Nc1ccccc1SCCS(=O)(=O)c1ccc(Cl)cc1`?
Vif imaging: -5.0; T cell modulator: 229.1; Myeloid diff MLP: active; DSG3 Ab inh: 177.9

Results for CCN(CC)c1nc(C=Cc2ccc(N(C)C)cc2)c2nccnc2n1 ?
Myeloid diff MLP: active; DSG3 Ab inh: 235.9

Results for CCOc1ccc(S(=O)(=O)NCc2ccccn2)cc1NC(=O)c1ccccc1 ?
Vif imaging: 54.1*; T cell modulator: 211.7; DSG3 Ab inh: 97.5

What do the screens show for `CN(CC(=O)NCc1cccs1)CC(=O)Nc1ccc(F)c(F)c1F`?
Vif imaging: 3.2; T cell modulator: 440.7; Myeloid diff MLP: inactive; DSG3 Ab inh: 110.6

Results for Oc1ccc(/C=N/Nc2nc(-c3cccnc3)nc3ccccc23)c(O)c1 ?
T cell modulator: 326.0; Myeloid diff MLP: inactive; DSG3 Ab inh: 78.4*

Results for CCOC(=O)c1ccc(NC(=O)NNC(=O)CCc2ccc(OC)cc2)cc1 ?
Vif imaging: 0.9; T cell modulator: 284.9; Myeloid diff MLP: active; DSG3 Ab inh: 99.5

Results for Cc1cc(C(=O)N2CCCC(CO)(Cc3ccc(F)cc3F)C2)nn1C (configuration not stated) ?
Vif imaging: 5.8; Myeloid diff MLP: active; DSG3 Ab inh: 108.8

How did Cc1ccc(C)c(N2CCN(S(=O)(=O)c3c(C(=O)N4CCCCC4)c(C)n(C)c3C)CC2)c1 do in these assays?
Vif imaging: 4.8; T cell modulator: 323.0; Myeloid diff MLP: inactive; DSG3 Ab inh: 104.8

How did O=C(c1cc(F)ccc1F)N1CCC(N2CCC(C(=O)N3CCCC3)CC2)CC1 do in these assays?
Vif imaging: 4.6; T cell modulator: 385.8; Myeloid diff MLP: active; DSG3 Ab inh: 107.9

How did COc1ccc(NC(=O)c2cc(C3CCCCN3S(=O)(=O)c3cn(C)cn3)on2)c(C)c1 (configuration not stated) do in these assays?
Vif imaging: 11.4; Myeloid diff MLP: inactive

How did CNc1ncnc2c1ncn2[C@H]1CN(CCN2CCOCC2)C[C@@H](CO)O1 do in these assays?
Vif imaging: -1.5; Myeloid diff MLP: inactive

How did Cc1cc(C(=O)N2CCC2(C)C(=O)NCC(C)(C)C)nn1C (configuration not stated) do in these assays?
Vif imaging: 0.4; Myeloid diff MLP: inactive
